Experimental data published in BindingDB's records for doi:10.1016/s0960-894x(03)00042-8 (Merck Frosst Centre For Therapeutic Research, 2003).

Molecular target: Prostaglandin E2 receptor EP4 subtype (Homo sapiens, UniProt P35408)
Experiment: Binding affinity towards EP4 receptor expressed in HEK293 ebna cells recombinantly expressing the corresponding human prostanoid cDNAs
Method in brief: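 Competition binding used membrane preparations, not intact cells, from HEK293ebna cells expressing each recombinant human prostanoid receptor cDNA.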

Prostaglandin E2 receptor EP4 subtype, sequence (P35408 whole entry): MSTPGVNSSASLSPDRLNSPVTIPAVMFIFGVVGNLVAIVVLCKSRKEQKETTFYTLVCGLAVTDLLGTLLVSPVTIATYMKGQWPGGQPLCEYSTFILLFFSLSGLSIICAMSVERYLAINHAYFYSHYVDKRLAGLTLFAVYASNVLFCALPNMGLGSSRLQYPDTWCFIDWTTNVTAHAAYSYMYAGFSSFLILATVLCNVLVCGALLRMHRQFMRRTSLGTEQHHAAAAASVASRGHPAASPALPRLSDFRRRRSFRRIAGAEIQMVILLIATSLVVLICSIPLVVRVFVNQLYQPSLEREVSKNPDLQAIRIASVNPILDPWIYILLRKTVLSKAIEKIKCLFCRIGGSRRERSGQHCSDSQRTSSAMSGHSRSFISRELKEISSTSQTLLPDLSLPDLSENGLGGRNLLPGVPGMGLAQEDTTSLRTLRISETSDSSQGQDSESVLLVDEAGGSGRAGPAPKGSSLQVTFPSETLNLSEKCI

O=C1CC[C@H](/C=C/[C@H](O)Cc2ccccc2)N1CCCCCCc1nnn[nH]1
Ki: 2.5 nM
